Reference: ChEMBL document CHEMBL4393681, “The identification of naturally occurring labdane diterpenoid calcaratarin D as a potential anti-inflammatory agent” (Eur J Med Chem, 2019)
The source made the active and inactive calls. The rule behind the calls is not given here.

Columns and labels:
Mus musculus [1] = organism: Mus musculus; experiment: Inhibition of LPS-stimulated NFkappaB activation in mouse RAW blue cells assessed as reduction in SEAP protein expression at 0.1 to 20 uM pretreated for 1 hr followed by LPS stimulation and measured after 24 hrs by reporter gene assay; format: cell-based
Procedure, shortened: (§1)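 RAW-Blue NF-κB–SEAP reporter cells were pretreated for 1 h with compound (0.1–20 µM), dexamethasone 1 µM or DMSO vehicle, then given LPS 25 ng/mL for 24 h. SEAP activity in the supernatant was read with LPS-treated 0.02% DMSO cells set as 100%. Mean ± SEM, n = 4.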

[2] = target: Mitogen-activated protein kinase 1 and 3 (ERK2 and ERK1) (Mus musculus) (UniProt P63085+Q63844); experiment: Inhibition of LPS-stimulated ERK1/2 phosphorylation in mouse RAW264.7 cells at 5 to 20 uM pretreated for 1 hr followed by LPS stimulation and measured after 4 hrs by Western blot analysis; format: cell-based
Sequence of Mitogen-activated protein kinase 1 and 3 (ERK2 and ERK1) (Mus musculus) (P63085 whole entry, looked up): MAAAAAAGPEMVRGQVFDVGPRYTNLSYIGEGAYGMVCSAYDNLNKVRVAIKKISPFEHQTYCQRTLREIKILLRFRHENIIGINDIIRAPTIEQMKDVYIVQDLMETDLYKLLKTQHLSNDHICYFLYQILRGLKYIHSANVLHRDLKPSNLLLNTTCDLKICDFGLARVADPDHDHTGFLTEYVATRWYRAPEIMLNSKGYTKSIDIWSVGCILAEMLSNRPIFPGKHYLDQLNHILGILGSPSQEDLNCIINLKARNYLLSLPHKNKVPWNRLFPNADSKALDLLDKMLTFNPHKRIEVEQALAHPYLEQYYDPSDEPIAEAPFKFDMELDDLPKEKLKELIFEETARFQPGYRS
Sequence of Mitogen-activated protein kinase 1 and 3 (ERK2 and ERK1) (Mus musculus) (Q63844 whole entry, looked up): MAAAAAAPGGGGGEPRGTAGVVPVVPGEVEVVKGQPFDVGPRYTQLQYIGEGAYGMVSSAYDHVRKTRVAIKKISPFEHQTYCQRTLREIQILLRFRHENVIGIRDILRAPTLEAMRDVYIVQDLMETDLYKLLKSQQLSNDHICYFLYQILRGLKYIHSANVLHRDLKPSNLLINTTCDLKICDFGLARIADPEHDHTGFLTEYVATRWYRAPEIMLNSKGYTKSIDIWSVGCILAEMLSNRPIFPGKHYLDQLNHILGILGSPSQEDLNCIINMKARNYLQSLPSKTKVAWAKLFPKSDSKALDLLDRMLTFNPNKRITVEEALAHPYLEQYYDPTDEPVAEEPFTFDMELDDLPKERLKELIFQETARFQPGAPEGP
Procedure, shortened: (§2)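 RAW264.7 cells received compound (5–20 µM) or vehicle with LPS 25 ng/mL for 4 h. Phospho-ERK1/2, SAPK/JNK, p38 and Akt were immunoblotted against a GAPDH loading control. Akt phosphorylation was quantified by band intensity, mean ± SEM, n = 4, versus 0.02% DMSO cells.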

RAW264.7 [3] = experiment: Inhibition of LPS-stimulated SAPK/JNK phosphorylation in mouse RAW264.7 cells at 5 to 20 uM pretreated for 1 hr followed by LPS stimulation and measured after 4 hrs by Western blot analysis; format: cell-based; procedure, shortened: as §2
[4] = target: MAP kinase p38 (Mus musculus) (UniProt P47811+O08911+Q9WUI1+Q9Z1B7); experiment: Inhibition of LPS-stimulated p38 MAPK phosphorylation in mouse RAW264.7 cells at 5 to 20 uM pretreated for 1 hr followed by LPS stimulation and measured after 4 hrs by Western blot analysis; format: cell-based; procedure, shortened: as §2
[5] = target: RAC-alpha serine/threonine-protein kinase (Mus musculus) (UniProt P31750); experiment: Inhibition of LPS-stimulated AKT phosphorylation in mouse RAW264.7 cells at 5 to 20 uM pretreated for 1 hr followed by LPS stimulation and measured after 4 hrs by Western blot analysis; format: cell-based; procedure, shortened: as §2
Sequence of RAC-alpha serine/threonine-protein kinase (Mus musculus) (P31750 whole entry): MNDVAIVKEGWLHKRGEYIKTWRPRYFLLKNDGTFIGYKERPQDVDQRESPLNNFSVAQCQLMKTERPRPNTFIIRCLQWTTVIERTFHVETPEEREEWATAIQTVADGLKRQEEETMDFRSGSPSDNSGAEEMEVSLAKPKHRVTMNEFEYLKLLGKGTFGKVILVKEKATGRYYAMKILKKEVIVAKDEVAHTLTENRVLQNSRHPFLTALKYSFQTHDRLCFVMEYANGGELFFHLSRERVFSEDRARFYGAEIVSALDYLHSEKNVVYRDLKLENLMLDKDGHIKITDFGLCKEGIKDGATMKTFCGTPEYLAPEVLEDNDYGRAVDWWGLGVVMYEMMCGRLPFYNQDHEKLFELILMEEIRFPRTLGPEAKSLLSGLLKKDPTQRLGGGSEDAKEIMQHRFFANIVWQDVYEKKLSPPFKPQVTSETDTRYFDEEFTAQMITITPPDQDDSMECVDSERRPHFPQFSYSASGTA

RAW264.7 [6] = experiment: Anti-inflammatory activity in mouse RAW264.7 cells assessed as inhibition of LPS-induced TNFalpha production at 0.1 uM pretreated for 1 hr followed by LPS stimulation and measured after 18 hrs by ELISA relative to control; format: functional; set-up: scale not given: the % may be the effect or the level left
Procedure, shortened: (§3)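 DMSO stocks (100 mM) were tested at 0.1, 1, 5 and 20 µM on LPS-stimulated RAW264.7 cells, with dexamethasone 1 µM as positive control. Secreted TNF-α or IL-6 was normalized to the percentage of viable LPS-stimulated cells at each concentration. Mean of three separate experiments, each in triplicate.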

RAW264.7 [7] = experiment: Anti-inflammatory activity in mouse RAW264.7 cells assessed as inhibition of LPS-induced TNFalpha production at 1 uM pretreated for 1 hr followed by LPS stimulation and measured after 18 hrs by ELISA relative to control; format: functional; set-up: scale not given: the % may be the effect or the level left; procedure, shortened: as §3
[8] = Cytotoxicity against mouse RAW264.7 cells assessed as cell viability at 0.1 uM incubated for 18 hrs by celltiter-glo luminescent assay relative to control; format: cell-based; conditions: read-out: Activity
Procedure, shortened: (§4)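 Non-stimulated RAW264.7 cells were exposed to 0.1, 1, 5 and 20 µM compound from 100 mM DMSO stocks. Percent viability is the mean of three separate experiments with triplicate samples.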

RAW264.7 [9] = experiment: Anti-inflammatory activity in mouse RAW264.7 cells assessed as inhibition of LPS-induced TNF-alpha mRNA expression pretreated for 1 hr followed by LPS stimulation and measured after 4 hrs by RT-PCR analysis; format: functional, cell-based
Procedure, shortened: (§5)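 RAW264.7 cells were exposed to compound (1, 5, 20 µM), dexamethasone 1 µM or 0.02% DMSO vehicle, then stimulated with LPS 25 ng/mL for 4 h. Total RNA was isolated and analysed by real-time PCR. mRNA was normalized to β-actin and expressed relative to unstimulated control cells. Mean ± SEM, n = 4.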

[10] = Cytotoxicity against mouse RAW264.7 cells assessed as cell viability at 1 uM incubated for 18 hrs by celltiter-glo luminescent assay relative to control; format: cell-based; conditions: read-out: Activity; procedure, shortened: as §4
[11] = Cytotoxicity against mouse RAW264.7 cells assessed as cell viability at 5 uM incubated for 18 hrs by celltiter-glo luminescent assay relative to control; format: cell-based; conditions: read-out: Activity; procedure, shortened: as §4
[12] = Cytotoxicity against mouse RAW264.7 cells assessed as cell viability at 20 uM incubated for 18 hrs by celltiter-glo luminescent assay relative to control; format: cell-based; conditions: read-out: Activity; procedure, shortened: as §4
RAW264.7 [13] = experiment: Anti-inflammatory activity in mouse RAW264.7 cells assessed as inhibition of LPS-induced TNFalpha production at 5 uM pretreated for 1 hr followed by LPS stimulation and measured after 18 hrs by ELISA relative to control; format: functional; set-up: scale not given: the % may be the effect or the level left; procedure, shortened: as §3
RAW264.7 [14] = experiment: Anti-inflammatory activity in mouse RAW264.7 cells assessed as inhibition of LPS-induced TNFalpha production at 20 uM pretreated for 1 hr followed by LPS stimulation and measured after 18 hrs by ELISA relative to control; format: functional; set-up: scale not given: the % may be the effect or the level left; procedure, shortened: as §3
RAW264.7 [15] = experiment: Anti-inflammatory activity in mouse RAW264.7 cells assessed as inhibition of LPS-induced IL-6 production at 0.1 uM pretreated for 1 hr followed by LPS stimulation and measured after 18 hrs by ELISA relative to control; format: functional; set-up: scale not given: the % may be the effect or the level left; procedure, shortened: as §3
RAW264.7 [16] = experiment: Anti-inflammatory activity in mouse RAW264.7 cells assessed as inhibition of LPS-induced IL-6 production at 1 uM pretreated for 1 hr followed by LPS stimulation and measured after 18 hrs by ELISA relative to control; format: functional; set-up: scale not given: the % may be the effect or the level left; procedure, shortened: as §3
RAW264.7 [17] = experiment: Anti-inflammatory activity in mouse RAW264.7 cells assessed as inhibition of LPS-induced IL-6 production at 5 uM pretreated for 1 hr followed by LPS stimulation and measured after 18 hrs by ELISA relative to control; format: functional; set-up: scale not given: the % may be the effect or the level left; procedure, shortened: as §3
RAW264.7 [18] = experiment: Anti-inflammatory activity in mouse RAW264.7 cells assessed as inhibition of LPS-induced IL-6 production at 20 uM pretreated for 1 hr followed by LPS stimulation and measured after 18 hrs by ELISA relative to control; format: functional; set-up: scale not given: the % may be the effect or the level left; procedure, shortened: as §3
RAW264.7 [19] = experiment: Anti-inflammatory activity against mouse RAW264.7 cells assessed as inhibition of LPS-stimulated NO production pretreated for 1 hr followed by LPS stimulation and measured after 24 hrs by Griess reagent based assay; format: functional, cell-based
RAW264.7 [20] = experiment: Anti-inflammatory activity in mouse RAW264.7 cells assessed as inhibition of LPS-induced IL-6 mRNA expression pretreated for 1 hr followed by LPS stimulation and measured after 4 hrs by RT-PCR analysis; format: functional, cell-based; procedure, shortened: as §5
RAW264.7 [21] = experiment: Anti-inflammatory activity in mouse RAW264.7 cells assessed as inhibition of LPS-induced IL-1beta mRNA expression pretreated for 1 hr followed by LPS stimulation and measured after 4 hrs by RT-PCR analysis; format: functional, cell-based; procedure, shortened: as §5
RAW264.7 [22] = experiment: Anti-inflammatory activity in mouse RAW264.7 cells assessed as inhibition of LPS-induced MCP-1 mRNA expression pretreated for 1 hr followed by LPS stimulation and measured after 4 hrs by RT-PCR analysis; format: functional, cell-based; procedure, shortened: as §5
RAW264.7 [23] = experiment: Anti-inflammatory activity in mouse RAW264.7 cells assessed as inhibition of LPS-induced iNOS mRNA expression pretreated for 1 hr followed by LPS stimulation and measured after 4 hrs by RT-PCR analysis; format: functional, cell-based; procedure, shortened: as §5
Mus musculus [24] = organism: Mus musculus; experiment: Inhibition of LPS-stimulated NFkappaB activation in mouse RAW blue cells assessed as reduction in SEAP protein expression pretreated for 1 hr followed by LPS stimulation and measured after 24 hrs by reporter gene assay; format: cell-based; procedure, shortened: as §1
[25] = target: Transcription factor p65 (Mus musculus) (UniProt Q04207); experiment: Effect on p65 subunit NFkappaB phosphorylation in mouse RAW264.7 cells at 5 to 20 uM pretreated for 1 hr followed by LPS stimulation and measured after 4 hrs by Western blot analysis; format: cell-based
Sequence of Transcription factor p65 (Mus musculus) (Q04207 whole entry): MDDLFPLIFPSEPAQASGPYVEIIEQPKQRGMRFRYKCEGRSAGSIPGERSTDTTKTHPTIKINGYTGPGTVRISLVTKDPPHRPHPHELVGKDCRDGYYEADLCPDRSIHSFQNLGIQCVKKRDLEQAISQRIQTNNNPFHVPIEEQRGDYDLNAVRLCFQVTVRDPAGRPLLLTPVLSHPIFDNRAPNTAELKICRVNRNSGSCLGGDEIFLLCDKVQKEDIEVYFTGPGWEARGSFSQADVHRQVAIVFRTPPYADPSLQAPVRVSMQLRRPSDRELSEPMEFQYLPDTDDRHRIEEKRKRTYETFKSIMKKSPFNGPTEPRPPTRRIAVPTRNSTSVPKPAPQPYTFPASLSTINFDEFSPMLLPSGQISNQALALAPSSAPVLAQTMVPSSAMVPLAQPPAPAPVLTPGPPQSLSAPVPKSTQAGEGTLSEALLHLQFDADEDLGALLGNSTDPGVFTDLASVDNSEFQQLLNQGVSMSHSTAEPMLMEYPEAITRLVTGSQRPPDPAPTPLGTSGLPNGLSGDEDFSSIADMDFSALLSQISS
Procedure, shortened: (§6)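 Whole-cell lysates from RAW264.7 cells given compound (5–20 µM) or vehicle and LPS 25 ng/mL for 4 h. Phosphorylated and total p65 were immunoblotted and bands quantified densitometrically. Mean ± SEM, n = 4, compared with 0.02% DMSO cells.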

[26] = target: Transcription factor p65 (Mus musculus) (UniProt Q04207); experiment: Effect on total p65 NFkappaB subunit protein level in mouse RAW264.7 cells at 5 to 20 uM pretreated for 1 hr followed by LPS stimulation and measured after 4 hrs by Western blot analysis; format: cell-based; procedure, shortened: as §6
[27] = target: Transcription factor p65 (Mus musculus) (UniProt Q04207); experiment: Inhibition of LPS-stimulated NFkappaB activation in mouse RAW264.7 cells assessed as blockade of p65 NFkappaB nuclear translocation at 20 uM pretreated for 1 hr followed by LPS stimulation and measured after 4 hrs by Western blot analysis; format: cell-based
Procedure, shortened: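 After compound at 20 µM or vehicle with LPS 25 ng/mL for 4 h, cytoplasmic and nuclear fractions were blotted for p65. TBP (nuclear) and GAPDH (cytoplasmic) served as loading controls. Nuclear p65 was quantified by band intensity, mean ± SEM, n = 4.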

[28] = target: RAC-alpha serine/threonine-protein kinase (Mus musculus) (UniProt P31750); experiment: Inhibition of LPS-stimulated AKT phosphorylation in mouse RAW264.7 cells pretreated for 1 hr followed by LPS stimulation and measured after 4 hrs by Western blot analysis; format: cell-based; procedure, shortened: as §2

C=C1CC[C@@H]2[C@](C)(CO)[C@H](O)CC[C@@]2(C)[C@@H]1C/C=C1/C(=O)OC[C@H]1O
inhibition (Mus musculus [1]): inactive | inhibition [2]: Active | inhibition (RAW264.7 [3]): Active | inhibition [4]: Active | inhibition [5]: Active

C=C1CC[C@H]2C(C)(C)CCC[C@]2(C)[C@H]1C/C=C1/C(=O)OC[C@H]1O
Activity (RAW264.7 [6]): 99.3% | Activity (RAW264.7 [7]): 63.4% | viability at 18 h, 0.1 µM [8]: 103% | inhibition (RAW264.7 [9]): Dose-dependent effect | viability at 18 h, 1 µM [10]: 95.6% | viability at 18 h, 5 µM [11]: 82.7% | viability at 18 h, 20 µM [12]: 53.7% | Activity (RAW264.7 [13]): 19.2% | Activity (RAW264.7 [14]): 1.7% | Activity (RAW264.7 [15]): 99.2% | Activity (RAW264.7 [16]): 68.1% | Activity (RAW264.7 [17]): 40% | Activity (RAW264.7 [18]): 10.8% | IC50 (RAW264.7 [19]): 3.91 µM | inhibition (RAW264.7 [19]): Dose-dependent effect | inhibition (RAW264.7 [20]): Dose-dependent effect | inhibition (RAW264.7 [21]): Dose-dependent effect | inhibition (RAW264.7 [22]): Dose-dependent effect | inhibition (RAW264.7 [23]): Dose-dependent effect | inhibition (Mus musculus [24]): Dose-dependent effect | Activity [25]: inactive | Activity [26]: inactive | inhibition [27]: Active | inhibition [2]: inactive | inhibition (RAW264.7 [3]): inactive | inhibition [4]: inactive | inhibition [28]: Dose-dependent effect
